# From publication PMC6861656 (Angewandte Chemie (International ed. in English), 2019)
# Key:
# GLUT1 = molecular target: T1, GLUT1 (Homo sapiens, UniProt P11166); test: rapafucin 3D microarray screen with GLUT1-containing cell lysate; format: binding; conditions: hit when SBR greater than 3; GLUT1-containing HEK293T lysate
# T1 sequence (P11166 1-492): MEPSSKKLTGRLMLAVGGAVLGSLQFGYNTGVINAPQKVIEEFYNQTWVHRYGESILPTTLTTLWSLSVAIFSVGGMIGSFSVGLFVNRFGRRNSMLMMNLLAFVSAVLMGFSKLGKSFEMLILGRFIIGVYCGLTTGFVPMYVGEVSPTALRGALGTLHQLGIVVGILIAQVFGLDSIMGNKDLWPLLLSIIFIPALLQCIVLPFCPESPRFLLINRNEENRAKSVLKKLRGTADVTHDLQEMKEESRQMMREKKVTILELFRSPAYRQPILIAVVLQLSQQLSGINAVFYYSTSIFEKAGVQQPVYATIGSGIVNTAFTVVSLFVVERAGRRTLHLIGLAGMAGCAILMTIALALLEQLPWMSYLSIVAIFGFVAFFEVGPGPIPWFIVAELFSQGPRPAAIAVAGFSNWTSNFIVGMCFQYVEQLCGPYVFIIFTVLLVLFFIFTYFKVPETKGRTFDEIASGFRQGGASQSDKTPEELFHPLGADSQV
# In short: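 HEK293T cells stably overexpressing GLUT1 gave a detergent-solubilised lysate. This was incubated on rapafucin arrays printed on a diazirine 3D copolymer surface (PEGMA:DMAEMA 8:2; ATRP initiator:propionyl bromide 1:100). Unbound protein was washed off, and bound GLUT1 was detected with anti-GLUT1 antibody plus Cy5 secondary on a microarray scanner. BAY-876 served as positive control.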
# [1] = molecular target: T2, DLD-1 GLUT1 knock out (for GLUT3) (Homo sapiens, UniProt P11169); test: [3H]-2DG uptake in DLD-1 GLUT1 knock out cells; format: cell-based; conditions: DLD-1 GLUT1 knock out vs wild type
# T2 sequence (P11169 1-496): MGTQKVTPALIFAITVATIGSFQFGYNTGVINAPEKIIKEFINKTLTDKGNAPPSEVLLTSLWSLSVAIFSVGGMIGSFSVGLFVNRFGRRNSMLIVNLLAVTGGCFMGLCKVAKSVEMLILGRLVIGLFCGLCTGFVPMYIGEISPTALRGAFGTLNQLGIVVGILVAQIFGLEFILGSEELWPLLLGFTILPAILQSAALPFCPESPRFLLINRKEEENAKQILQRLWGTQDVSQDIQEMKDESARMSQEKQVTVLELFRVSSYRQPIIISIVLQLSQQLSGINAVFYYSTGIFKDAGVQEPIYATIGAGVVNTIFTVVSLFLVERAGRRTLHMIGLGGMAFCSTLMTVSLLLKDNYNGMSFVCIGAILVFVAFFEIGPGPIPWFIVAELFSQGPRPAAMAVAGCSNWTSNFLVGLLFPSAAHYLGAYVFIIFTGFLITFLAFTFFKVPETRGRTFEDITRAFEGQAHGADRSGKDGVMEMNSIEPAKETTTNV
# In short: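 Isogenic DLD-1 lines were run in parallel: wild type (GLUT1) and GLUT1 knockout (GLUT3). Each was treated with test compound, BAY-876 (GLUT1-specific reference) or cytochalasin B (non-specific GLUT inhibitor), then [3H]-2DG uptake was assessed.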
# MCF-7 cells = test: FKBP ligand competition in [3H]-2DG uptake assay in MCF-7 cells; format: cell-based, human; conditions: 20 μM with 100nM of RgA
# In short: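 MCF-7 cells were exposed to test compound at 100 nM together with 20 μM FK506, 20 μM rapamycin, or their combinations, with each agent also given alone. [3H]-2DG uptake was then measured to test whether excess FKBP-binding ligands antagonise inhibition of glucose uptake.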
"signal-to-background ratio (SBR), positive hit on 3D rapafucin microarray (GLUT1)",Compound,inhibitory activity on [3H]-2DG uptake in GLUT1 knock out cells [1],effect on the inhibitory activity of RgA in the [3H]-2DG uptake assay (MCF-7 cells)
identified,Cc1c(NC(=O)c2cc(C(N)=O)nc3cc(F)ccc23)c(C(F)(F)F)nn1Cc1ccc(C#N)cc1 [BAY-876],lost its inhibitory activity,
,C=C1[C@@H](C)[C@H]2[C@H](Cc3ccccc3)NC(=O)[C@]23OC(=O)/C=C/[C@H](O)CCC[C@@H](C)C/C=C/[C@H]3[C@@H]1O [cytochalasin B],maintained its inhibitory activity,
,CO[C@H]1C[C@@H]2CC[C@@H](C)[C@@](O)(O2)C(=O)C(=O)N2CCCC[C@H]2C(=O)O[C@H]([C@H](C)C[C@@H]2CC[C@@H](O)[C@H](OC)C2)CC(=O)[C@H](C)/C=C(\C)[C@@H](O)[C@@H](OC)C(=O)[C@H](C)C[C@H](C)/C=C/C=C/C=C/1C [rapamycin],,negligible effect
,C=CC[C@@H]1/C=C(\C)C[C@H](C)C[C@H](OC)[C@H]2O[C@@](O)(C(=O)C(=O)N3CCCC[C@H]3C(=O)O[C@H](/C(C)=C/[C@@H]3CC[C@@H](O)[C@H](OC)C3)[C@H](C)[C@@H](O)CC1=O)[C@H](C)C[C@@H]2OC [FK506],,negligible effect
